System: HL-60 promyelocytes
Assay: HL-60 differentiation
Type: cell-based
Details: Homo sapiens, HL-60, read-out: HL-60 differentiation EC50
Procedure, shortened: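 Differentiation of HL-60 promyelocytes to monocytes, scored as the percentage of cells reducing nitro blue tetrazolium. EC50 taken from dose–response curves as the concentration giving 50% maturation. Ratio is the average of test compound EC50 over 1α,25-(OH)2D3 EC50. Run in duplicate on at least two occasions.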

## C=C1/C(=C\C=C2/CCC[C@]3(C)[C@@H]([C@H](C)CCCC(C)(C)O)CC[C@@H]23)C[C@@H](O)C[C@@H]1O [Compound 1, 1α,25-Dihydroxyvitamin D3]
  EC50: 2 nM

Reference: paper PMC3612139 (Bioorganic chemistry, 2013)
